This is an account of results in ChEMBL document CHEMBL1142672 (J Med Chem, 2005).

The target of experiment [1] is Phosphodiesterase 3 (Homo sapiens) (UniProt Q14432+Q13370). Kind of experiment: Inhibition of [3H]cAMP binding to human phosphodiesterase 3 at 30 uM; Inactive. Type of experiment: protein assay. The essentials: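 Enzyme isolated from freshly collected human platelets. [3H]cAMP SPA kit assay, substrate at 200 nM (near Km under assay conditions). Compounds tested at 30 µM.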

For experiment [2], the target named is cGMP-specific 3',5'-cyclic phosphodiesterase (Homo sapiens) (UniProt O76074). The experiment is described as follows: Inhibition of [3H]cGMP binding to human Phosphodiesterase 5 at 30 uM; Inactive.
In a further experiment the target is Phosphodiesterase 4 (Homo sapiens, UniProt P27815+Q08499+Q07343+Q08493). Kind of experiment: Inhibition of [3H]cAMP binding to human lung Phosphodiesterase 4. Format: protein assay.
In experiment [3] the target is T1, 3',5'-cyclic-AMP phosphodiesterase 4D (Homo sapiens, UniProt Q08499). Kind of experiment: Inhibition of [3H]cAMP binding to recombinant human Phosphodiesterase 4D3 (PDE4D3) in baculovirus expression system.
T1 sequence (Q08499 whole entry): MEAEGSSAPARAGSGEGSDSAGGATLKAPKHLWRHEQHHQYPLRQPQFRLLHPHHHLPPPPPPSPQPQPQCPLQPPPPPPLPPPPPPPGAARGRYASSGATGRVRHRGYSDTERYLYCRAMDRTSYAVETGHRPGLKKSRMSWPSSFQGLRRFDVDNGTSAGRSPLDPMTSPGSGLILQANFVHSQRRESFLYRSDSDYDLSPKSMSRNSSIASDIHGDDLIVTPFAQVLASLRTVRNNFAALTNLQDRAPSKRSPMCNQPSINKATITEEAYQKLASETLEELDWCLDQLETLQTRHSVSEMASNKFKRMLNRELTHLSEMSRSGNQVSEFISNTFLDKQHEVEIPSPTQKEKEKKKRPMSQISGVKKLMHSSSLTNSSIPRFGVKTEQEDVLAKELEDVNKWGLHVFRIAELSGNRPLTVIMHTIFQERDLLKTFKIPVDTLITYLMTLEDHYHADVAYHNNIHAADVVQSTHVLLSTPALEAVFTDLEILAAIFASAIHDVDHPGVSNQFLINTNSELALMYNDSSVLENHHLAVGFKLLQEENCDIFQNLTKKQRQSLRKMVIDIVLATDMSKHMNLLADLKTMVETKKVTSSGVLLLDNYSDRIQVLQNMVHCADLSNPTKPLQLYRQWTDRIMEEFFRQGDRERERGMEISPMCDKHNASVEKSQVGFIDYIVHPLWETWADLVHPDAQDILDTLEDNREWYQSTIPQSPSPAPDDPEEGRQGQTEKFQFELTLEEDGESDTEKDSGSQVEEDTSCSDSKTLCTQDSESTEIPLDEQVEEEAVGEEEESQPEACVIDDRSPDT
Experiment [4] concerns the target T1, 3',5'-cyclic-AMP phosphodiesterase 4D. Kind of experiment: Inhibition of [3H]cAMP binding to recombinant human Phosphodiesterase 4D5 (PDE4D5) in baculovirus expression system.
The target of experiment [5] is 3',5'-cyclic-AMP phosphodiesterase 4A (Homo sapiens, UniProt P27815). The experiment is described as follows: Inhibition of [3H]cAMP binding to recombinant human Phosphodiesterase 4AL (PDE4AL) in baculovirus expression system.
3',5'-cyclic-AMP phosphodiesterase 4A, sequence (P27815 whole entry): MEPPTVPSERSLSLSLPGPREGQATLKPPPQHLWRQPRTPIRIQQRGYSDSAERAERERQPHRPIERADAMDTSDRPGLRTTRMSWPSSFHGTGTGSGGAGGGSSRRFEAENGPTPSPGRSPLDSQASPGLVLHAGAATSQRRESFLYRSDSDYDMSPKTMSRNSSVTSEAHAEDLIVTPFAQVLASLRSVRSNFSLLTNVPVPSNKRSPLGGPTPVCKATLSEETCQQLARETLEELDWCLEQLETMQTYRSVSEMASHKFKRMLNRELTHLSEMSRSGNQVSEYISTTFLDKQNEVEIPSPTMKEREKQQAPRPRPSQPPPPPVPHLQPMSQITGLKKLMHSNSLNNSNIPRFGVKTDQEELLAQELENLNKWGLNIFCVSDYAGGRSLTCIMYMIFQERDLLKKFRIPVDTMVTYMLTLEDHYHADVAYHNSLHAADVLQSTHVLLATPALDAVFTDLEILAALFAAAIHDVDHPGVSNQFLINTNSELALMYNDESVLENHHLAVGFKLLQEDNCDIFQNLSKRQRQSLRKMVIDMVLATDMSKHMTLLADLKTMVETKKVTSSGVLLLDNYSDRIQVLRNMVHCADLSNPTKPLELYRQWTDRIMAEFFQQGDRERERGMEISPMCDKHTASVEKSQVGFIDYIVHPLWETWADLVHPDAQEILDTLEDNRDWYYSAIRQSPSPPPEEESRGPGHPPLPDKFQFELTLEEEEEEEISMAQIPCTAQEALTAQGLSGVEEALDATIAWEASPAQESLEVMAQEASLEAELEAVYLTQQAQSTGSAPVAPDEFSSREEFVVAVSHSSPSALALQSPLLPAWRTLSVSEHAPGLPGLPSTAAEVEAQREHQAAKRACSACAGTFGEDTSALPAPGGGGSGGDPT
Experiment [6] addresses T1, 3',5'-cyclic-AMP phosphodiesterase 4D. The experiment is described as follows: Inhibition of [3H]cAMP binding to recombinant human Phosphodiesterase 4DE (PDE4DE) in baculovirus expression system.
Experiment [7] concerns the target 3',5'-cyclic-AMP phosphodiesterase 4B (Homo sapiens, UniProt Q07343). Kind of experiment: Inhibition of [3H]cAMP binding to recombinant human Phosphodiesterase 4BL (PDE4BL) in baculovirus expression system.

The Ki is a measure of affinity in units of concentration, obtained from inhibition or displacement.

Each structure is given as a SMILES string. Activity calls are given as the source filed them. No cut-off for these calls is given here. Bounds are passed on as bounds.

3',5'-cyclic-AMP phosphodiesterase 4B, sequence (Q07343 whole entry): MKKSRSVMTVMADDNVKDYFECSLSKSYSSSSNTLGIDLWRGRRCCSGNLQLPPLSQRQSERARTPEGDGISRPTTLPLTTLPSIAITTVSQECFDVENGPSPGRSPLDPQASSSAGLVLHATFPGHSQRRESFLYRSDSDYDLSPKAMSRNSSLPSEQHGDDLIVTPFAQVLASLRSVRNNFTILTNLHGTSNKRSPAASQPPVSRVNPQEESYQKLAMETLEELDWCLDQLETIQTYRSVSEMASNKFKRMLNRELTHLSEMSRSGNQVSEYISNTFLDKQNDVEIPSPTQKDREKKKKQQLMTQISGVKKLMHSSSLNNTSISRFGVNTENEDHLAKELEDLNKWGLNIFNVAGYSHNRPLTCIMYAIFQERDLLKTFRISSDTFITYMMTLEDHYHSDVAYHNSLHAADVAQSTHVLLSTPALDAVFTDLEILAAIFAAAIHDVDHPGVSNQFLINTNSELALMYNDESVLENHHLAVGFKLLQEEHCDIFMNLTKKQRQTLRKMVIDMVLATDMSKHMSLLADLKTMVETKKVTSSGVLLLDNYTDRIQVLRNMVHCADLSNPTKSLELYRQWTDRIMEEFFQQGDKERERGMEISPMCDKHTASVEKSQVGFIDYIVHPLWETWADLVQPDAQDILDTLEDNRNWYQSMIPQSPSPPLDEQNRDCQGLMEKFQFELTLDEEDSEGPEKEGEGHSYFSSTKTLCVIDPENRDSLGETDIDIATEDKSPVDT

Consider `COC(=O)c1ccc(OCC(C)(C)c2nc3c(N)ncn(Cc4ccc(OC)c(OC5CCCC5)c4)c-3n2)cc1`, for which the Effect result in experiment [1] and in experiment [2] was “inactive” in each case. Further, the Ki at Phosphodiesterase 4 came out at 9.3 nM; in experiment [3], 3 nM; in experiment [4], 5.5 nM; in experiment [5], 103 nM; in experiment [6] it was 246 nM; in experiment [7], 5.2 nM.

As for `CCNc1ncn(Cc2ccc(OC)c(OC3CCCC3)c2)c2nc(C(C)C)nc1-2`, the Effect result in experiment [1] and in experiment [2] was “inactive” throughout. Further, the Ki on Phosphodiesterase 4 is 436 nM; in experiment [3] it was 172 nM; in experiment [4], 141 nM; in experiment [5], 3900 nM; in experiment [6], 2890 nM; in experiment [7], 270 nM.

As for `COc1cccc(OC[C@H](C)c2nc3c(N)ncn(Cc4ccc(OC)c(OC5CCCC5)c4)c-3n2)c1`, the Effect entry in experiment [1] and in experiment [2] was “inactive” in each case. Also, the Ki at Phosphodiesterase 4 was determined as 1470 nM; in experiment [3], 493 nM; in experiment [4] it was 322 nM; in experiment [5], 5200 nM; in experiment [6], 5050 nM; in experiment [7], 430 nM.

Consider `COc1ccc(Cn2cnc(N)c3nc(C(C)(C)COc4ccc(C(=O)O)cc4)nc2-3)cc1OC1CCCC1`, for which the Effect entry in experiment [1] and in experiment [2] was “inactive” each time. The Ki was 5230 nM on Phosphodiesterase 4; 4300 nM in experiment [3]; greater than 50000 nM in experiment [4]; greater than 50000 nM in experiment [5]; greater than 50000 nM in experiment [6]; greater than 50000 nM in experiment [7].

In the case of `CC1CC(=O)NN=C1c1ccc(-n2ccnc2)cc1` (stereo not given) [CI-930], the Ki in experiment [3], in experiment [4], in experiment [5], in experiment [6] and in experiment [7] was greater than 50000 nM each time.

`COc1ccc(Cn2cnc(N)c3nc(C(C)(C)COc4ccc(C(N)=O)cc4)nc2-3)cc1OC1CCCC1`: the Effect entry in experiment [1] and in experiment [2] was “inactive” each time. Besides, the Ki at Phosphodiesterase 4 worked out at 25 nM; in experiment [3], 8 nM; in experiment [4], 4.9 nM; in experiment [5], 155 nM; in experiment [6], 312 nM; in experiment [7], 7.6 nM.
